Results pooled from the literature.
Lines come from different studies, so protocols differ.
Target: Protein kinase C zeta type (PRKCZ, Homo sapiens, UniProt Q05513)
Residues used in one study (Q05513 1-592): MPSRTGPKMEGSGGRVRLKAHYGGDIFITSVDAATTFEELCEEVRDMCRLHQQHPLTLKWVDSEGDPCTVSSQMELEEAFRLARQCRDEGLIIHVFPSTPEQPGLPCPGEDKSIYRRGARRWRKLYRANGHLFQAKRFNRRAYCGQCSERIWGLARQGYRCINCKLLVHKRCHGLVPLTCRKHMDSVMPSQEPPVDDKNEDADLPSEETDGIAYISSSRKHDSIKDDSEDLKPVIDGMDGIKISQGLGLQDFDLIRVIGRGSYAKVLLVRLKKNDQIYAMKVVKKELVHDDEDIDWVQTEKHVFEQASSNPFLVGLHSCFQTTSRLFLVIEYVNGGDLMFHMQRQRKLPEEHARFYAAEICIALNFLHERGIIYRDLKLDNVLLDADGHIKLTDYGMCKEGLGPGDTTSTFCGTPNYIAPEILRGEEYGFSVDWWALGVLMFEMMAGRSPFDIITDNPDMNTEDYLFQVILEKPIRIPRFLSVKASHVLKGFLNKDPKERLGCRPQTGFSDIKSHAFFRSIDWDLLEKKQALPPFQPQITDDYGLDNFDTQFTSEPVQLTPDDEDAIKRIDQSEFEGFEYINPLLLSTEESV

Structure (SMILES) | read-out | mode | technique | concentration | quantity | result
CCCOc1ccc(OC)c(F)c1C(=O)c1ccc(C(=O)N[C@@H]2CNC[C@H]2NC(=O)c2ccc3[nH]ncc3c2)cc1 | enzyme activity | inhibitor | – | 10 µM | remaining activity | 60%
CCN(CC)CCNC(=O)c1c(C)[nH]c(/C=C2\C(=O)Nc3ccc(F)cc32)c1C | enzyme activity | inhibitor | – | 10 µM | inhibition | -2%
CCN1CCC2(CC1)NC(=O)c1c(c3ccc(Cl)c(Cl)c3n1C)C2C#N (racemic) | thermal stability | – | DSF | 10 µM | ΔTm | 0.1 °C
COc1cc(-c2cc(-c3ccc(N4CCNCC4)cc3)cnc2C)cc(OC)c1OC | enzyme activity | inhibitor | – | 0.1 µM | inhibition | 5%
C[C@@H](N)[C@H]1CC[C@H](C(=O)Nc2ccncc2)CC1 | enzyme activity | inhibitor | TR-FRET | 10 µM | inhibition | 7.4%
FC(F)c1nc2ccccc2n1-c1nc(N2CCOCC2)nc(N2CCOCC2)n1 | enzyme activity | inhibitor | – | 10 µM | remaining activity | 87%
Cn1c2c(Cl)c(Cl)ccc2c2cc(N)[nH]c(=O)c21 | thermal stability | – | DSF | 10 µM | ΔTm | 0.1 °C
Cn1c(=O)n(-c2ccc(C(C)(C)C#N)cc2)c2c3cc(-c4cnc5ccccc5c4)ccc3ncc21 | enzyme activity | inhibitor | – | 10 µM | remaining activity | 123%
Cc1cc(NC(=O)c2cccc3cc(-c4cccc5[nH]nc(N)c45)ccc23)ccc1F | enzyme activity | inhibitor | – | 0.1 µM | activity vs control | 99%
O=C1Nc2ccc(Cl)cc2C1=Cc1cc(Cl)c(O)c(Cl)c1 | cell-free assay | – | – | 0.5 µM | remaining signal | 95.3%
Nc1nc(Nc2ccccc2)sc1C(=O)c1c(F)cccc1F | enzyme activity | inhibitor | – | 10 µM | remaining activity | 83%
COc1cc(Nc2cnc(C#N)c(O[C@H](C)CN(C)C)n2)ncc1-c1cnn(C)c1 | enzyme activity | inhibitor | radiometric | 1 µM | remaining activity | 121%
CC(C)c1ccc(NC(=O)c2cccs2)c(-c2nc3ccccc3[nH]c2=O)c1 | enzyme activity | inhibitor | – | 1 µM | activity vs control | 97%
COc1cc(Cl)c(C(=O)N[C@@H](CN[C@H]2CC[C@@H](N)CC2)Cc2ccc(C#N)cc2)cc1-c1ccc(CN[C@H](C)c2ccc(C)cc2)o1 | enzyme activity | inhibitor | – | 1 µM | remaining activity | 91%
Cn1c2c(c3ccc(Cl)c(Cl)c31)C(C#N)C1(CCOCC1)NC2=O (centres unmarked) | thermal stability | – | DSF | 10 µM | ΔTm | -0.2 °C
Cc1ccc(NC(=O)c2ccc(C)c(C(F)(F)F)c2)cc1C#Cc1nn(C2CCC(O)CC2)c2ncnc(N)c12 (centres unmarked) | cell-free assay | – | – | 10 µM | remaining signal | 99%
CC(C)(C)c1nc2c(s1)c1nc(N)ncc1c1ccc(NS(=O)(=O)c3c(F)cccc3F)c(F)c12 | enzyme activity | inhibitor | radiometric | 1 µM | remaining activity | 107%
O=C(Nc1cnn(-c2csc(C(=O)NC3COC3)c2)c1)Nc1ccccc1Cl | enzyme activity | inhibitor | – | 5 µM | remaining activity | 105%
Cn1c2c(c3ccc(Cl)c(Cl)c31)C(C#N)C1(CCNCC1)NC2=O (racemic) | thermal stability | – | DSF | 10 µM | ΔTm | 0.9 °C
Cc1ccc(-n2nc(C(C)(C)C)cc2NC(=O)Nc2ccc(OCCN3CCOCC3)c3ccccc23)cc1 | enzyme activity | inhibitor | – | 10 µM | inhibition | -3%
Cc1sc(C(=O)NC2COC2)cc1-n1cc(NC(=O)Nc2c(F)cccc2Cl)cn1 | enzyme activity | inhibitor | – | 10 µM | remaining activity | 104%
CC(C)(O)[C@H]1CC[C@H](Nc2ccc3ncc(-c4cccc(C(F)(F)F)c4)n3n2)CC1 | enzyme activity | inhibitor | – | 1 µM | remaining activity | 98%
Cn1c2c(c3ccc(Cl)c(Cl)c31)C(C#N)C1(CCCC1)NC2=O (centres unmarked) | thermal stability | – | DSF | 10 µM | ΔTm | -0.2 °C
COc1cc2ncnc(Nc3ccc(Oc4ccccc4)cc3C)c2cc1OC | enzyme activity | inhibitor | – | 1 µM | inhibition | 3%
Cc1ccc(Nc2nccc(N(C)c3ccc4c(C)n(C)nc4c3)n2)cc1S(N)(=O)=O | enzyme activity | inhibitor | – | 0.3 µM | inhibition | -3%
c1ccc(CNc2nc(N3CCOc4ccccc43)nc3c2CCCC3)cc1 | target engagement in cells | inhibitor | chemoproteomics | 20 mM | inhibition | 17.3%
